Measured values: PMC7034990 (Science Advances, 2020)

What was measured:
ENaC = target: T1, ENaC (Homo sapiens, UniProt P37088+P51168+P51170); test: ENaC function from the response to apical amiloride; format: cell-based; details: amiloride 10 μM; correctors for 24 hr
T1 sequence (P37088 1-669): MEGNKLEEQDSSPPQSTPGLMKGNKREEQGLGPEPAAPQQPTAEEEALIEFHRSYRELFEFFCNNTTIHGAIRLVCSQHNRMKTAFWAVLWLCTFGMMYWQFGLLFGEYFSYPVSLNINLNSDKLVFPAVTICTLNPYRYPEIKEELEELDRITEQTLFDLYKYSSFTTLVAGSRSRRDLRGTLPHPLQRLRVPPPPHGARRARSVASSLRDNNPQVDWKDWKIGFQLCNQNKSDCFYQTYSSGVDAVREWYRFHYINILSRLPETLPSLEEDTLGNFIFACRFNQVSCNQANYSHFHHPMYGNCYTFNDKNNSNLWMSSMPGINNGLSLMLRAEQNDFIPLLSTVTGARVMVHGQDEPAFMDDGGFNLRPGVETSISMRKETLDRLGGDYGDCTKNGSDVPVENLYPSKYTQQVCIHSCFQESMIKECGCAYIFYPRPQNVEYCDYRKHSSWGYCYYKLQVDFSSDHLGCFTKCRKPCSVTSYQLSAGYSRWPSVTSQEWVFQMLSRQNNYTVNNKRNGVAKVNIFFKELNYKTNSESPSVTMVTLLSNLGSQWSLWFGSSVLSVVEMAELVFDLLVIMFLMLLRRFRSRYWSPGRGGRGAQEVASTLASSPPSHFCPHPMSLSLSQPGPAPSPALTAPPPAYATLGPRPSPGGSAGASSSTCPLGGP
T1 sequence (P51168 1-640): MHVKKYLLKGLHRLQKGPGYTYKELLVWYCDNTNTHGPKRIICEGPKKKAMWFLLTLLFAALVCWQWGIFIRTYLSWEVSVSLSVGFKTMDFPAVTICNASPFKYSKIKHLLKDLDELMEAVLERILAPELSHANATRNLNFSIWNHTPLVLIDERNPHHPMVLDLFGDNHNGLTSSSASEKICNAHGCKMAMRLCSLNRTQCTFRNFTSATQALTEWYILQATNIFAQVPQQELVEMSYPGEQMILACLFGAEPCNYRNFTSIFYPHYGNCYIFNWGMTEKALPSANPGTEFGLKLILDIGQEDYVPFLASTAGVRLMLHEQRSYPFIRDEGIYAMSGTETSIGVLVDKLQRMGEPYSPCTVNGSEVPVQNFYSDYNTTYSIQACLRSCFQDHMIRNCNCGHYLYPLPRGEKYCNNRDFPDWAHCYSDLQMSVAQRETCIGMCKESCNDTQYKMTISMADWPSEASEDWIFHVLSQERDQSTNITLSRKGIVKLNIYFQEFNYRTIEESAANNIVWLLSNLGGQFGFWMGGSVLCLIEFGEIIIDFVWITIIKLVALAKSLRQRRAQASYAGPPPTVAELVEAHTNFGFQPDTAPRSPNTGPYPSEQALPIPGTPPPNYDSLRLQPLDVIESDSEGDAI
T1 sequence (P51170 1-649): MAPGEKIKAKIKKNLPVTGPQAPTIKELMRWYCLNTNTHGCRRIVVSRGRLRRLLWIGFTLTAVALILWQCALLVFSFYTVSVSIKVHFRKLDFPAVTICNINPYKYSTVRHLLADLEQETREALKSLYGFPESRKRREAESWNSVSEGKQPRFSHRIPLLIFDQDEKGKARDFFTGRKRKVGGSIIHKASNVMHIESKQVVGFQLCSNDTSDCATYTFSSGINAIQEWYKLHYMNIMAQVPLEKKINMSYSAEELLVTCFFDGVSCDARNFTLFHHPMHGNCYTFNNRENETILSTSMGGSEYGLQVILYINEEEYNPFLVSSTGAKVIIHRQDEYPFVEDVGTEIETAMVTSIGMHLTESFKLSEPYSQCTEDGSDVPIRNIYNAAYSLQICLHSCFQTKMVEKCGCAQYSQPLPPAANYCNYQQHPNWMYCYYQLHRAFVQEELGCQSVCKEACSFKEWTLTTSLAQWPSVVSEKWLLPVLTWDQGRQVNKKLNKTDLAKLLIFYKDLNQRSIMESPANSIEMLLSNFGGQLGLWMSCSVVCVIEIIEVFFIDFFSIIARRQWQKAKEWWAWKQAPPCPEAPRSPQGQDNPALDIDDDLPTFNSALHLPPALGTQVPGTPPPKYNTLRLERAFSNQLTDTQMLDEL
In short: (§1)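 Primary bronchial epithelial cells came from lung-transplant bronchi and were differentiated on porous inserts, then kept 2–3 weeks under air-liquid culture. Correctors or DMSO were given in basolateral medium. Epithelia were mounted in a vertical diffusion chamber, bicarbonate saline (126 mM NaCl, 24 mM NaHCO3, 10 mM glucose) both sides, gassed 5% CO2:95% air, 37°C. Voltage was clamped and short-circuit current recorded. ENaC was blocked with amiloride (10 μM).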

[1] = system: Ca2+-activated Cl− secretion in bronchial epithelia; test: Ca2+-activated Cl− secretion elicited by UTP; format: cell-based, human; details: UTP 100 μM; ARN23765 10 nM, VX-809 1 μM, 24 hr
In short: as §1

[2] = system: bronchial epithelial cells (F508del/F508del, F508del/other mutation, non-CF); test: TEEC/PD technique; format: cell-based, human; details: for F508del-CFTR function, ∆Ieq: 10 nM
In short: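 CF and non-CF primary bronchial epithelia at air-liquid interface on 0.33-cm2 inserts were treated 24 h at 37°C, 5% CO2. Measurements used Coon's F12 with NaHCO3 replaced by 20 mM Na-Hepes (pH 7.3), after 1 h equilibration. TEER and PD were read at baseline, after apical amiloride 10 μM, forskolin 10 μM + genistein 50 μM bilateral, then apical PPQ102 30 μM, 10 min each. Ieq came from Ohm's law; ∆Ieq = change on PPQ102.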

[3] = target: ABC-C2 (multidrug resistance-associated protein 2) (Homo sapiens, UniProt Q92887); test: ABC transporter inhibition, ABC-C2; format: in vitro ADME; details: read-out: inhibition of ABC-C2
F508del-CFTR FRT cells = test: Transepithelial electrical conductance; format: cell-based; details: 24 hours, compared to VX-809 (1 μM)
In short: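 F508del-CFTR FRT cells on porous membranes were treated 24 h at 37°C, 5% CO2. Same saline both sides: 130 mM NaCl, 10 mM Na-Hepes pH 7.3, 10 mM glucose. TEER was read at baseline, after forskolin 20 μM + genistein 50 μM, then after PPQ102 30 μM, waiting 10 min per step. TEER values were converted to TEEC.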

Sequence of ABC-C2 (multidrug resistance-associated protein 2) (Q92887 whole entry, species assumed): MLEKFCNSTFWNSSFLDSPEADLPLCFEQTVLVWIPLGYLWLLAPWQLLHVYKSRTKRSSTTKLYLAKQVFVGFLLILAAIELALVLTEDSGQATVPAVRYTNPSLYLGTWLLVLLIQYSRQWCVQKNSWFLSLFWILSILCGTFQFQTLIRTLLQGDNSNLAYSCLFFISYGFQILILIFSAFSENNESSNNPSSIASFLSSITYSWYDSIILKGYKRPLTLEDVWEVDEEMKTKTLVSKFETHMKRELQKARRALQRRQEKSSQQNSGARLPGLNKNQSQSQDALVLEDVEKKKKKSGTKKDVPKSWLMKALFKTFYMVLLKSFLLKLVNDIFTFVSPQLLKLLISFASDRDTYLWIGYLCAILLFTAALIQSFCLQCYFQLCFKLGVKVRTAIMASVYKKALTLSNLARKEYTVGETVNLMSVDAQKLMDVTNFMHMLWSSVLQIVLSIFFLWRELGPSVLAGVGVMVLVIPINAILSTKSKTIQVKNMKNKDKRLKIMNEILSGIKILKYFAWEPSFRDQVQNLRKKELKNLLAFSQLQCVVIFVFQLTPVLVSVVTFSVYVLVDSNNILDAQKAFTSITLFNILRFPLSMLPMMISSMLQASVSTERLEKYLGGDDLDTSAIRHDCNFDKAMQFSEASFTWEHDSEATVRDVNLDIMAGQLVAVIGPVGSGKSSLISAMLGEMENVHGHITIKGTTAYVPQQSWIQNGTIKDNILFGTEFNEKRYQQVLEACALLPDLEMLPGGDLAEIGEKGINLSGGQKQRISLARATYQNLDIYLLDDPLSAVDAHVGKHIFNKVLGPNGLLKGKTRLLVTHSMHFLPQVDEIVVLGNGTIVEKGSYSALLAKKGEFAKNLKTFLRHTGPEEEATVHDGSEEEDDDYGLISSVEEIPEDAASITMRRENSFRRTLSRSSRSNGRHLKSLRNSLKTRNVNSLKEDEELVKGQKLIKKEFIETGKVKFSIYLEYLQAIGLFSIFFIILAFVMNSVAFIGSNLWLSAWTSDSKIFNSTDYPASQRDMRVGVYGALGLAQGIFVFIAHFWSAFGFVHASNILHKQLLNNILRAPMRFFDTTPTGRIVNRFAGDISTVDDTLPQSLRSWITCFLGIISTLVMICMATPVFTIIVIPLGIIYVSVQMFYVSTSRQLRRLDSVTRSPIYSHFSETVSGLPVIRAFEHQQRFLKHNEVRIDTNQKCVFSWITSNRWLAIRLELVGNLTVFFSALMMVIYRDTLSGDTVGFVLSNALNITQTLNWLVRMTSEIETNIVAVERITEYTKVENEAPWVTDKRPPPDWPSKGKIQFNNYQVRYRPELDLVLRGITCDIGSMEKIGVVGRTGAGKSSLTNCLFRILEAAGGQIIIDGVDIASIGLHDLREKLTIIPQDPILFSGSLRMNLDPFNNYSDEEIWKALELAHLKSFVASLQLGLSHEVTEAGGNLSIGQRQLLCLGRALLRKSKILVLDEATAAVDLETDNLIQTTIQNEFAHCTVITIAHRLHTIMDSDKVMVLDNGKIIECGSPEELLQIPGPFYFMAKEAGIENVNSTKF

## CN(C(=O)c1cccc(-n2nc(C(F)(F)F)c3c2[C@@H](Oc2ccc(C(=O)O)cc2)CCC3)c1)c1ccc2c(c1)OC(F)(F)O2 [ARN23765]
ENaC
  amplitude of the response to apical amiloride, ENaC function: modestly reduced
[1]
  Ca2+-activated Cl− secretion: unaffected
[2]; cells from four patients with F508del/F508del, 24 hours
  F508del-CFTR function, ∆Ieq: markedly increased F508del-CFTR function, with results comparable to those of VX-809 (1 μM)
[2]; epithelia from two patients with a single copy of F508del and a premature stop codon (R553X and G542X)
  F508del-CFTR function, ∆Ieq: notably effective
[2]; non-CF epithelia, ARN23765 10 nM, VX-809 1 μM
  wild-type CFTR function, ∆Ieq: elicited a significant increase of wild-type CFTR function
[3]
  inhibition at 10 µM: 27%
F508del-CFTR FRT cells
  correction of F508del-CFTR, ∆TEEC: high potency and efficacy
